UBC13 polyUb: human UBC13 polyubiquitination inhibition. P61088. UBC13 polyubiquitin chain formation, TR-FRET. inhibition, % at 20 µM. hit rate 0.47% among 330,000. AID 485273; in the data active means inhibition above about 45%, passing the limit was not always enough
Target sequence (P61088 whole entry, looked up): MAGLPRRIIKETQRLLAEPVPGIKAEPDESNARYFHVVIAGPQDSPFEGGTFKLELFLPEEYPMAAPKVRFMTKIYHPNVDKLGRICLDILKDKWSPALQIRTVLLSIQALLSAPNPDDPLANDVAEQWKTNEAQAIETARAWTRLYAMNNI
Apaf-1 inh: blocks human Apaf-1 apoptosome activity. reconstituted apoptosome caspase-3 activity, DEVD-Rh110 fluorescence. inhibition, % at 20 µM. hit rate 0.71% among 330,000. AID 489030; active means inhibition of at least 40% at 20 µM;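 further: plate controls were DMSO wells for no effect and DEVD-CHO caspase inhibitor wells for full effect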
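Material: reconstituted apoptosome with Apaf-1, cytochrome c, caspase-9, procaspase-3, dATP; medium: pH 7.5 Hepes buffer with CHAPS, BSA, DTT; also added: cytochrome c and DEVD-Rh110 substrate; timing: 30 min plus 50 min, RT; signal: Rh110 fluorescence intensity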
FID counter: counter-screen for HCV NS3 helicase inhibitors: DNA intercalator displacement | DNA fluorescent intercalator displacement, fluorescence | inhibition, % at 7.9 µM | hit rate 0.17% among 290,000; in the data active means inhibition above about 37%;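 further: 0% = vehicle and 100% = reference compound; higher means more ethidium bromide displaced from hairpin DNA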
RAD52 anneal inh: blocks human RAD52 DNA annealing | P43351 | recombinant RAD52 DNA annealing, FRET fluorescence | inhibition, % at 18.7 µM | hit rate 0.46% among 360,000 | AID 651710;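 active means every replicate showing at least 50% inhibition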
Neddyl block: inhibitors of human cullin neddylation; TR-FRET cullin neddylation, biochemical; calls only at 25 µM; hit rate 0.58% among 360,000; in the data active means inhibition above about 36%
RAD54 branch: inhibitors of human RAD54 branch migration; RAD54 Holliday junction branch migration, FAM/BHQ fluorescence; hit rate 0.14% among 360,000; AID 602329; inhibition, % at 10.4 µM; Q92698;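 active means mean normalized replicate activity at least 40 and at least half of replicates scoring 40 or more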;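 further: 0% = median of neutral control wells and 100% = median of positive control wells; inhibitors cause a drop in the FAM fluorescence signal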
Apaf-1 inh conf: confirmation of Apaf-1 inhibitors; shares compounds with Apaf-1 inh; reconstituted apoptosome, caspase-3 DEVD-Rh110 fluorescence; inhibition, % at 20 µM; hit rate 25% among 1,800;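 active means mean inhibition of at least 40% at 20 µM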;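 further: plate controls were DMSO wells for no effect and DEVD-CHO caspase inhibitor control wells for full effect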
Rh110 interf inh: counter-screen for Apaf-1 inhibitors: fluorescence interference | 1,800 tested, under 10 active | Rh110 fluorescence interference, quenched caspase reaction | shares compounds with Apaf-1 inh | activation (fluorescence interference), % at 20 µM | AID 504615;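 active means signal rise of 40% or more at 20 µM, treated as a fluorescence artifact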
Fluor interf inh: shows fluorescence interference in the Apaf-1 inhibitor assay format; shares compounds with Apaf-1 inh; fluorescence interference counterscreen, Apaf-1 assay format; IC50, µM; 460 tested, under 10 active; call rule not given here
Starred values were filed as active, the others as inactive; i = inactive; x = no result given. This is a sample that favours compounds with a hit; in the whole collection about 1.6% have one here.

SMILES | UBC13 polyUb | Apaf-1 inh | FID counter | RAD52 anneal inh | Neddyl block | RAD54 branch | Apaf-1 inh conf | Rh110 interf inh | others
CCN(CC(=O)Nc1c(F)cccc1F)C(=O)CNC(=O)c1ccc2c(c1)OCO2 | 18 | 53* | -4 | -3 | i | 4 | 31 | 2
O=C(Nc1ccccc1)N1C[C@@H]2N[C@H](C1)C2c1ccc(-c2ccccc2)cc1 (stereo partly drawn) | x | x | x | 27 | x | x | x | x
Cn1cnc(S(=O)(=O)N2[C@@H]3CNC[C@H]2C3c2ccc(-c3cccnc3)cc2)c1 (stereo partly drawn) | x | x | x | 1 | x | x | x | x
COc1ccc2noc3c2c1C(=O)c1ccccc1-3 | -245 | 78* | x | i | i | -116 | 44* | -58 | Fluor interf inh=59*
COc1ccc2c3c(n(C)c2c1)[C@H](CO)N(Cc1ccncc1)CC31CCN(C(=O)Cc2ccncc2)CC1 | x | x | x | -56 | x | x | x | x
O=C(N/N=C\C=C\c1ccc([N+](=O)[O-])o1)c1cccs1 | -25 | 49* | -20 | -1 | i | 27 | 8 | 6
C[C@@H]1CN([C@H](C)CO)C(=O)Cc2cc(NS(=O)(=O)c3cccs3)ccc2O[C@@H]1CN(C)Cc1ccc(Cl)c(Cl)c1 | x | x | x | 22 | x | 10 | x | x
CC1=CC(C)(C)N2C(=O)C(=Nc3ccc(O)cc3)c3cccc1c32 | -28 | 90* | -1 | 8 | i | x | 15 | -3
Oc1c(Cl)cc(Cl)c2c1NCCC2 | -15 | 47* | 2 | x | i | 10 | 27 | -2
CCOC(=O)c1ccc(N2C=C(C(=O)OC)C(c3ccc(OC)c(O)c3)C(C(=O)OC)=C2)cc1 | -6 | 20 | -28 | -16 | i | -4 | x | x
CC(=O)NC1=C(N(C)C2CCS(=O)(=O)C2)C(=O)c2ccccc2C1=O (stereo not drawn) | -51 | 54* | -3 | 3 | i | -10 | 67* | 9 | Fluor interf inh=>100
COc1ccccc1CN1C[C@@H]2N[C@H](C1)C2c1ccc(-c2ccccc2)cc1 (stereo partly drawn) | x | x | x | 27 | x | x | x | x
CCN1/C(=C/c2ccc3cc(C)ccc3[n+]2CC)Sc2cc(C)c(C)cc21 | 16 | 64* | -8 | i | i | x | 60* | -19 | Fluor interf inh=>100
COc1ccc(Nc2ccc(OC)cc2)cc1 | -52 | 80* | -16 | 25 | i | 1 | -6 | 0
COCC(=O)N(C)C[C@H]1Oc2ncc(Br)cc2C(=O)N([C@H](C)CO)C[C@@H]1C | x | x | x | 11 | x | -4 | x | x
COc1ccccc1NC(=O)Nc1ccc2c(c1)C(=O)N(C)C[C@H](OC)[C@H](C)CN(C)[C@@H](C)CO2 | x | x | x | 8 | x | 12 | x | x
COc1ccc(CN(C)C[C@@H]2Oc3ccc(NC(=O)Nc4ccc(OC)cc4)cc3C(=O)N([C@H](C)CO)C[C@@H]2C)cc1 | x | x | x | 12 | x | -2 | x | x
N#Cc1cc2ccc(N3CCOCC3)cc2cc1C#N | -30 | 82* | 2 | -15 | i | 4 | 10 | 10
COc1cc(OC)c2c(-c3ccccc3)cc(=O)oc2c1C(CCN1CCCC(C)C1)c1ccc2c(c1)OCO2 (stereo not drawn) | 4 | 56* | x | 17 | i | 2 | 19 | 11
CN(C)c1cc(Cl)c2nonc2c1N | -78 | 94* | 2 | -21 | i | -40 | 52* | 3 | Fluor interf inh=>100
Cc1ccc(-n2nc3ccc(N)cc3n2)cc1Cl | -4 | 96* | 2 | -10 | x | 6 | 47* | 2 | Fluor interf inh=>100
CCN(CC(=O)Nc1ccc(OC)cc1)C(=O)C1CCN(C(=O)c2ccc(Cl)cc2)CC1 | 40 | 58* | x | 1 | i | -3 | 38 | 2
O=C(Nc1ccccc1)N[C@@H]1CC[C@H](CCn2cc(C3(O)CCCC3)nn2)O[C@H]1CO | x | x | x | -8 | x | -2 | x | x
O=C1/C(=N\S(=O)(=O)c2cccs2)C([n+]2ccc(CCCc3ccccc3)cc2)=C([O-])c2ccccc21 | -90 | 46* | -22 | -13 | i | 4 | 13 | -6

Source: PubChem
